# Assay results published in ChEMBL document CHEMBL1154331, “Allenyl and alkynyl phenyl ethers from the endolichenic fungus Neurospora terricola” (J Nat Prod, 2009).
# Legend:
# HeLa = assay: Cytotoxicity against human HeLa cells after 48 hrs by MTT assay; format: functional, cell-based
# Outline: (§1)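 Run in triplicate; 10^4 cells per well, attached overnight. Cells exposed 4 h at 37 °C, 5% CO2, to compounds serially diluted from 10 mg/mL DMSO stocks (vehicle wells 0.2% DMSO in medium), then medium changed to fresh DMEM and grown a further 48 h. MTT at 0.5 mg/mL added for 3 h at 37 °C in the dark; formazan dissolved in DMSO, absorbance read at 540 nm.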
# MCF7 = assay: Cytotoxicity against human MCF7 cells after 48 hrs by MTT assay; format: functional, cell-based; conditions: MCF7, 48 h; outline: as §1
Structure (SMILES),IC50 (HeLa) [µM],IC50 (MCF7) [µM]
C#C[C@H](O)COc1ccc(COC)cc1,92.6,116
C#C[C@H](O)COc1ccc(CO)cc1 [TERRICOLYNE],> 200,> 200
C=C=CCOc1ccc(CO)cc1 [TERRICOLLENE C],85.2,114
O=c1[nH]cc(F)c(=O)[nH]1 [FLUOROURACIL],10,–
C#C[C@H](O)COc1ccc(COC(C)=O)cc1,> 171,> 171
C=C=CCOc1ccc(CO[C@@H]2O[C@H](CO)[C@@H](O)[C@H](O)[C@H]2O)cc1 [TERRICOLLENE A],53.3,59.2
C=C=CCOc1ccc(CO[C@@H]2O[C@H](CO)[C@@H](O)[C@H](O)[C@@H]2O)cc1 [TERRICOLLENE B],> 118,> 118
